Measurements from ChEMBL document CHEMBL3758131, “Towards new 5-HT7 antagonists among arylsulfonamide derivatives of (aryloxy)ethyl-alkyl amines: Multiobjective based design, synthesis, and antidepressant and anxiolytic properties” (Eur J Med Chem, 2016).

Columns and labels:
[1] = biological target: Adrenergic receptor alpha-1 (Rattus norvegicus); assay: Displacement of [3H]-prazosin from rat alpha1 adrenoceptor in rat cerebral cortex after 1 hr
Mus musculus [2] = assay: Toxicity in ip dosed albino Swiss mouse assessed as effect on spontaneous locomotory activity at MED measured over 2 to 6 mins; assay type: organism-based; conditions: in vivo
Summary of the method: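 Male Albino Swiss mice (22–28 g) received drug i.p. 60 min before testing, in 1% aqueous Tween 80 or distilled water. Each mouse was habituated alone in a plastic cage for 30 min, then ambulation was counted from 2 to 6 min. Groups of 6–10 animals, each used once.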

[3] = biological target: T1, 5-hydroxytryptamine receptor 7 (Homo sapiens, UniProt P34969); assay: Displacement of [3H]-5-CT from human 5-HT7B receptor expressed in HEK293 cells after 1 hr; assay type: cell-based
Summary of the method: (§1)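 Competition binding on membranes from HEK293 cells stably expressing human 5-HT7b or 5-HT1A. Incubation 1 h, at 37 °C for 5-HT7b and at room temperature for 5-HT1A. Non-specific binding defined with 10 µM 5-HT.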

Mus musculus [4] = assay: Toxicity in ip dosed C57BL/6J mouse assessed as effect on spontaneous locomotory activity at MED measured over 1 min 15 secs; assay type: organism-based; conditions: in vivo
Mus musculus [5] = assay: Antidepressant activity in C57BL/6J mouse assessed as average force at 0.625 mg/kg, ip measured over 6 mins by tail suspension test (reference value: 0.281 +/- 0.018 to 0.359 +/- 0.027 N); assay type: functional
Mus musculus [6] = assay: Antidepressant activity in C57BL/6J mouse assessed as immobility time at […] mg/kg, ip measured over 6 mins by tail suspension test (reference value: 160.7 +/- 12 to 170.6 +/- 9 sec); assay type: functional
[7] = biological target: T1, 5-hydroxytryptamine receptor 7; assay: Antagonist activity at human 5-HT7B receptor expressed in CHO cells assessed as inhibition of 5-CT induced cAMP production at 10^-7 M after 30 mins by TR-FRET assay; assay type: functional, cell-based
[8] = biological target: 5-hydroxytryptamine receptor 2A (Homo sapiens, UniProt P28223); assay: Displacement of [3H]-Ketanserin from human 5-HT2A receptor expressed in HEK293 cells after 1 hr; assay type: cell-based
Rattus norvegicus = assay: Antidepressant activity in ip dosed Wistar rat assessed as reduction in immobility time of rat by forced swim test; assay type: functional; conditions: read-out: MED
Summary of the method: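 Male Wistar rats (220-250 g), ip injection 30 min before test. Day 1: 15-min pre-swim in a cylinder with 15 cm of water at 25 °C, then drying under a lamp. Next day: total immobility recorded over the whole 5-min test, with fresh water for each rat.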

Mus musculus [9] = assay: Antidepressant activity in C57BL/6J mouse assessed as average force at 5 mg/kg, ip measured over 6 mins by tail suspension test (reference value: 0.281 +/- 0.018 to 0.359 +/- 0.027 N); assay type: functional
Mus musculus [10] = assay: Antidepressant activity in C57BL/6J mouse assessed as number of events at […], ip measured over 6 mins by tail suspension test (reference value: 1325.1 +/- 77.8 to 1773.4 +/- 109.9); assay type: functional
Mus musculus [11] = assay: Anxiolytic activity in ip dosed albino Swiss mouse assessed as increase in number of shocks accepted measured over 1 min, 15 secs by four plates test; assay type: functional; conditions: read-out: MED
Summary of the method: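 Male Albino Swiss mice, ip injection 60 min before test. Four-plate cage; after 15 s of habituation, each plate-to-plate crossing during a 1-min session is punished with a 0.8 mA, 0.5 s foot shock, followed by a 3-s shock-free interval. Number of shocks accepted is counted.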

Mus musculus [12] = assay: Toxicity in ip dosed C57BL/6J mouse assessed as effect on spontaneous locomotory activity at MED measured over 6 mins; assay type: organism-based; conditions: in vivo, 0.1 h
Summary of the method: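 Mice habituated 30 min in individual cages, then ambulation counted over a period matching each behavioural test: 6 min for the tail suspension test and 1 min 15 s for the four-plate test. Compounds given ip at the active doses.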

Mus musculus [13] = assay: Antidepressant activity in C57BL/6J mouse assessed as number of events at […] mg/kg, ip measured over 6 mins by tail suspension test (reference value: 1325.1 +/- 77.8 to 1773.4 +/- 109.9); assay type: functional
Mus musculus [14] = assay: Antidepressant activity in C57BL/6J mouse assessed as average force at […] mg/kg, ip measured over 6 mins by tail suspension test (reference value: 0.281 +/- 0.018 to 0.359 +/- 0.027 N); assay type: functional
[15] = biological target: T2, 5-hydroxytryptamine receptor 1A (Homo sapiens, UniProt P08908); assay: Displacement of [3H]-8-OH-DPAT from human 5-HT1A receptor expressed in HEK293 cells after 1 hr; assay type: cell-based
T2 sequence (P08908 whole entry): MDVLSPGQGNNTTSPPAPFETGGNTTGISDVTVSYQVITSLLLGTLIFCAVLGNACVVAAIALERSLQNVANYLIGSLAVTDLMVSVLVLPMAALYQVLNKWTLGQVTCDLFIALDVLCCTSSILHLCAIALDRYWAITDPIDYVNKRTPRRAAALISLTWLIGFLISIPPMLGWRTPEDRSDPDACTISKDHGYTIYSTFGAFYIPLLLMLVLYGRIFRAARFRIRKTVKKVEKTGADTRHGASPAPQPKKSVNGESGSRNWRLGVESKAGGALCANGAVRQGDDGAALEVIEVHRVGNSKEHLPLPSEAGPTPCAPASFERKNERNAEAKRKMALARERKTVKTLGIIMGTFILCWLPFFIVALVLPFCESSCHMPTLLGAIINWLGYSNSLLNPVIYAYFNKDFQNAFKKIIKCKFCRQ
Summary of the method: as §1

Mus musculus [16] = assay: Antidepressant activity in C57BL/6J mouse assessed as average force at […], ip measured over 6 mins by tail suspension test (reference value: 0.281 +/- 0.018 to 0.359 +/- 0.027 N); assay type: functional
Mus musculus [17] = assay: Toxicity in ip dosed Albino Swiss mouse assessed as effect on spontaneous locomotory activity at MED measured over 2 to 6 mins; conditions: in vivo
Mus musculus [18] = assay: Antidepressant activity in C57BL/6J mouse assessed as number of events at 5 mg/kg, ip measured over 6 mins by tail suspension test (reference value: 1325.1 +/- 77.8 to 1773.4 +/- 109.9); assay type: functional
[19] = biological target: T1, 5-hydroxytryptamine receptor 7; assay: Antagonist activity at human 5-HT7B receptor expressed in HEK293 cells assessed as inhibition of 5-CT-induced cAMP production after 30 mins by TR-FRET assay; assay type: functional, cell-based
Summary of the method: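 HEK293 cells stably expressing human 5-HT7b, grown in DMEM with 10% dialyzed FBS and G418, then resuspended in HBSS with 5 mM HEPES, 0.5 mM IBMX and 0.1% BSA. 450 cells per well were incubated 30 min at room temperature with compound and 6.2 nM 5-CT. After lysis, cAMP was read by LANCE TR-FRET after 1 h. Triplicate, 8 concentrations (10^-11–10^-4 M). Kb = IC50/(1+A/EC50).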

Mus musculus [20] = assay: Antidepressant activity in C57BL/6J mouse assessed as number of events at 0.625 mg/kg, ip measured over 6 mins by tail suspension test (reference value: 1325.1 +/- 77.8 to 1773.4 +/- 109.9); assay type: functional

T1 sequence (P34969 whole entry): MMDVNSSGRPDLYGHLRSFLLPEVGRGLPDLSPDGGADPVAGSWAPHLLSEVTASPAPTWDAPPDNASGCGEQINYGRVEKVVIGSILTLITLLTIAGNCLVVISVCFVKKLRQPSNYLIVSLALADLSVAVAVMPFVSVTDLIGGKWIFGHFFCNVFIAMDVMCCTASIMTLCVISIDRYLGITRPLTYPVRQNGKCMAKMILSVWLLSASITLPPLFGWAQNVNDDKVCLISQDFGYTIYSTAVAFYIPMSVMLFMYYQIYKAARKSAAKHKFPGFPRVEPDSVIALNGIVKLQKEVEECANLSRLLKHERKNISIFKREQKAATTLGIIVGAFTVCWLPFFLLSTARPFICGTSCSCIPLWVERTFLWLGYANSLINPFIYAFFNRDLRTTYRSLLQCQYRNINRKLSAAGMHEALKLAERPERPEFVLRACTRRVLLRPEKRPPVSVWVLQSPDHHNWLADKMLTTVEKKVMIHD
Chain of 5-hydroxytryptamine receptor 2A (P28223 whole entry): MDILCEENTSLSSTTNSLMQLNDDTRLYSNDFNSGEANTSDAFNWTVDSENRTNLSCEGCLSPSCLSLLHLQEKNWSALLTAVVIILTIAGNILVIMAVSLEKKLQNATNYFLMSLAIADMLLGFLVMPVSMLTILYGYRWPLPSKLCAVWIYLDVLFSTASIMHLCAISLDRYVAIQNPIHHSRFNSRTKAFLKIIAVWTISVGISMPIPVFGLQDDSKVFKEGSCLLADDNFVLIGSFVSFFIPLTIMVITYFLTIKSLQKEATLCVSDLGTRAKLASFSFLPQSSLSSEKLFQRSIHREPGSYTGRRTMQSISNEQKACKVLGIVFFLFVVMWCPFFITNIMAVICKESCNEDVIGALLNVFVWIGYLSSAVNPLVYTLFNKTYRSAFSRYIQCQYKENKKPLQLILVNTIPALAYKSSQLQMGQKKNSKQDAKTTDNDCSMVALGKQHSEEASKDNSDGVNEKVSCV

Compound: O=S(=O)(NC1CCN(CCOc2ccccc2C2CCCC2)CC1)c1cccc(F)c1
- Ki [1]: 1.525 µM
- Activity (Mus musculus [2]): Non-toxic
- Ki [3]: 0.019 µM
- Activity (Mus musculus [4]): Non-toxic
- Activity (Mus musculus [5]): 0.18 N
- Time (Mus musculus [6]): 192.5 s
- inhibition [7]: 61%
- Ki [8]: 0.303 µM
- minimal effective dose (Rattus norvegicus): 1.25 mg/kg
- Activity (Mus musculus [9]): 0.426 N
- Activity (Mus musculus [10]): 1400.7
- minimal effective dose (Mus musculus [11]): 1.25 mg/kg
- Activity (Mus musculus [12]): Non-toxic
- Activity (Mus musculus [13]): 1595.4
- Activity (Mus musculus [14]): 0.29 N
- Ki [15]: 0.545 µM
- Activity (Mus musculus [16]): 0.641 N
- Activity (Mus musculus [17]): Non-toxic
- Activity (Mus musculus [18]): 1682
- Kb [19]: 0.085 µM
- Activity (Mus musculus [20]): 1446.8
